According to ChEMBL document CHEMBL1287652, “QSAR modeling, synthesis and bioassay of diverse leukemia RPMI-8226 cell line active agents” (2010):

How the values were obtained:
Type in all cases: functional
OVCAR-8 = test: Antitumor activity against human OVCAR8 cells at 10 uM after 48 hrs by sulforhodamine B assay relative to control; conditions: OVCAR-8, 48 h, values are per cent of control
Procedure, shortened: (§1)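 NCI panel lines were grown in RPMI-1640 with 5% FBS and 2 mM L-glutamine and seeded at 5000–40,000 cells/well according to doubling time. After 24 h at 37 °C, 5% CO2, one dose from a DMSO stock was added for 48 h. Cells were TCA-fixed (10% final adherent, 16% suspension), SRB-stained and read at 515 nm. Percent growth is relative to untreated control.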

T47D = test: Antitumor activity against human T47D cells at 10 uM after 48 hrs by sulforhodamine B assay relative to control; conditions: values are per cent of control
Procedure, shortened: (§2)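 NCI panel line grown in RPMI-1640 with 5% FBS and 2 mM L-glutamine, plated at 5000–40,000 cells/well, 24 h preincubation. Single final 10 µM from DMSO stock, 48 h at 37 °C, 5% CO2. TCA fixation (10% adherent, 16% suspension), SRB stain, absorbance 515 nm. Percent growth relative to untreated control.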

Malme-3M = test: Antitumor activity against human MALME-3M cells at 10 uM after 48 hrs by sulforhodamine B assay relative to control; conditions: values are per cent of control
Procedure, shortened: (§3)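 Single-dose screen in a 55-line panel. Cells in RPMI-1640 with 5% FBS and 2 mM glutamine were preincubated for 24 h, then exposed to compound (DMSO stock diluted in medium) for 48 h at 37 °C with 5% CO2. Cells were fixed with cold TCA, stained with 0.4% SRB in 1% acetic acid, and dye was solubilized in 10 mM Tris base and read at 515 nm. Growth is given as percent of untreated control.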

NCI-H522 = test: Antitumor activity against human NCI-H522 cells at 10 uM after 48 hrs by sulforhodamine B assay relative to control; conditions: NCI-H522, 48 h, values are per cent of control; procedure, shortened: as §1
U-251 = test: Antitumor activity against human U251 cells at 10 uM after 48 hrs by sulforhodamine B assay relative to control; conditions: U-251, 48 h, values are per cent of control; procedure, shortened: as §2
MDA-MB-231 = test: Antitumor activity against human MDA-MB-231 cells at 10 uM after 48 hrs by sulforhodamine B assay relative to control; conditions: MDA-MB-231, 48 h, values are per cent of control; procedure, shortened: as §3
KM12 = test: Antitumor activity against human KM12 cells at 10 uM after 48 hrs by sulforhodamine B assay relative to control; conditions: KM12, 48 h, values are per cent of control; procedure, shortened: as §3
UACC-62 = test: Antitumor activity against human UACC62 cells at 10 uM after 48 hrs by sulforhodamine B assay relative to control; conditions: UACC-62, 48 h, values are per cent of control; procedure, shortened: as §2
SF-539 = test: Antitumor activity against human SF539 cells at 10 uM after 48 hrs by sulforhodamine B assay relative to control; conditions: SF-539, 48 h, values are per cent of control; procedure, shortened: as §1
BT-549 = test: Antitumor activity against human BT549 cells at 10 uM after 48 hrs by sulforhodamine B assay relative to control; conditions: BT-549, 48 h, values are per cent of control; procedure, shortened: as §3
SR = test: Antitumor activity against human SR cells at 10 uM after 48 hrs by sulforhodamine B assay relative to control; conditions: values are per cent of control; procedure, shortened: as §2
M14 = test: Antitumor activity against human M14 cells at 10 uM after 48 hrs by sulforhodamine B assay relative to control; conditions: M14, 48 h, values are per cent of control; procedure, shortened: as §3
SK-MEL-2 = test: Antitumor activity against human SK-MEL-2 cells at 10 uM after 48 hrs by sulforhodamine B assay relative to control; conditions: SK-MEL-2, 48 h, values are per cent of control; procedure, shortened: as §1
OVCAR-5 = test: Antitumor activity against human OVCAR5 cells at 10 uM after 48 hrs by sulforhodamine B assay relative to control; conditions: OVCAR-5, 48 h, values are per cent of control; procedure, shortened: as §1
NCI-H460 = test: Antitumor activity against human NCI-H460 cells at 10 uM after 48 hrs by sulforhodamine B assay relative to control; conditions: NCI-H460, 48 h, values are per cent of control; procedure, shortened: as §1
TK-10 = test: Antitumor activity against human TK10 cells at 10 uM after 48 hrs by sulforhodamine B assay relative to control; conditions: TK-10, 48 h, values are per cent of control; procedure, shortened: as §2
NCI-H23 = test: Antitumor activity against human NCI-H23 cells at 10 uM after 48 hrs by sulforhodamine B assay relative to control; conditions: NCI-H23, 48 h, values are per cent of control; procedure, shortened: as §1
NCI-H322M = test: Antitumor activity against human NCI-H322M cells at 10 uM after 48 hrs by sulforhodamine B assay relative to control; conditions: values are per cent of control; procedure, shortened: as §1
A549 = test: Antitumor activity against human A549 cells at 10 uM after 48 hrs by sulforhodamine B assay relative to control; conditions: A549, 48 h, values are per cent of control; procedure, shortened: as §3
SW-620 = test: Antitumor activity against human SW620 cells at 10 uM after 48 hrs by sulforhodamine B assay relative to control; conditions: SW-620, 48 h, values are per cent of control; procedure, shortened: as §2
A498 = test: Antitumor activity against human A498 cells at 10 uM after 48 hrs by sulforhodamine B assay relative to control; conditions: A498, 48 h, values are per cent of control; procedure, shortened: as §3
NCI/ADR-RES = test: Antitumor activity against human NCI/ADR-RES cells at 10 uM after 48 hrs by sulforhodamine B assay relative to control; conditions: values are per cent of control; procedure, shortened: as §1
MDA-MB-435 = test: Antitumor activity against human MDA-MB-435 cells at 10 uM after 48 hrs by sulforhodamine B assay relative to control; conditions: MDA-MB-435, 48 h, values are per cent of control; procedure, shortened: as §3
SF-295 = test: Antitumor activity against human SF295 cells at 10 uM after 48 hrs by sulforhodamine B assay relative to control; conditions: SF-295, 48 h, values are per cent of control; procedure, shortened: as §1
MCF7 = test: Antitumor activity against human MCF7 cells at 10 uM after 48 hrs by sulforhodamine B assay relative to control; conditions: MCF7, 48 h, values are per cent of control; procedure, shortened: as §3
SK-MEL-28 = test: Antitumor activity against human SK-MEL-28 cells at 10 uM after 48 hrs by sulforhodamine B assay relative to control; conditions: SK-MEL-28, 48 h, values are per cent of control; procedure, shortened: as §1
OVCAR-3 = test: Antitumor activity against human OVCAR-3 cells at 10 uM after 48 hrs by sulforhodamine B assay relative to control; conditions: OVCAR-3, 48 h, values are per cent of control; procedure, shortened: as §1
HT-29 = test: Antitumor activity against human HT-29 cells at 10 uM after 48 hrs by sulforhodamine B assay relative to control; conditions: HT-29, 48 h, values are per cent of control; procedure, shortened: as §3
SK-OV-3 = test: Antitumor activity against human SKOV3 cells at 10 uM after 48 hrs by sulforhodamine B assay relative to control; conditions: SK-OV-3, 48 h, values are per cent of control; procedure, shortened: as §1
ACHN = test: Antitumor activity against human ACHN cells at 10 uM after 48 hrs by sulforhodamine B assay relative to control; conditions: values are per cent of control; procedure, shortened: as §3
LOX IMVI = test: Antitumor activity against human LOXIMVI cells at 10 uM after 48 hrs by sulforhodamine B assay relative to control; conditions: values are per cent of control; procedure, shortened: as §3

| Structure (SMILES) | growth, % of control at 10 µM (OVCAR-8) [%] | growth, % of control at 10 µM (T47D) [%] | growth, % of control at 10 µM (Malme-3M) [%] | growth, % of control at 10 µM (NCI-H522) [%] | growth, % of control at 10 µM (U-251) [%] | growth, % of control at 10 µM (MDA-MB-231) [%] | growth, % of control at 10 µM (KM12) [%] | growth, % of control at 10 µM (UACC-62) [%] | growth, % of control at 10 µM (SF-539) [%] | growth, % of control at 10 µM (BT-549) [%] | growth, % of control at 10 µM (SR) [%] | growth, % of control at 10 µM (M14) [%] | growth, % of control at 10 µM (SK-MEL-2) [%] | growth, % of control at 10 µM (OVCAR-5) [%] | growth, % of control at 10 µM (NCI-H460) [%] | growth, % of control at 10 µM (TK-10) [%] | growth, % of control at 10 µM (NCI-H23) [%] | growth, % of control at 10 µM (NCI-H322M) [%] | growth, % of control at 10 µM (A549) [%] | growth, % of control at 10 µM (SW-620) [%] | other results |
| --- | --- | --- | --- | --- | --- | --- | --- | --- | --- | --- | --- | --- | --- | --- | --- | --- | --- | --- | --- | --- | --- |
| O=C(Nc1ccc(Cl)cc1)Nc1ccc(OCCCOc2ccc(NC(=O)Nc3ccc(Cl)cc3)cc2)cc1 | 64.1 | 106 | 101 | 91.6 | 103 | 111 | 110 | 98.9 | 91.8 | 102 | 88.7 | 96.7 | 118 | 94.6 | 103 | 129 | 96.5 | 102 | 107 | 104 | growth, % of control at 10 µM (A498): 107%; growth, % of control at 10 µM (NCI/ADR-RES): 99.8%; growth, % of control at 10 µM (MDA-MB-435): 110%; growth, % of control at 10 µM (SF-295): 97.3%; growth, % of control at 10 µM (MCF7): 103%; growth, % of control at 10 µM (SK-MEL-28): 111%; growth, % of control at 10 µM (OVCAR-3): 112%; growth, % of control at 10 µM (HT-29): 114%; growth, % of control at 10 µM (SK-OV-3): 122%; growth, % of control at 10 µM (ACHN): 106%; growth, % of control at 10 µM (LOX IMVI): 98.1% |
| COc1ccc(NC(=O)Nc2ccc(OCCCOc3ccc(NC(=O)Nc4ccc(OC)cc4)cc3)cc2)cc1 | 70.1 | 83.6 | 93.3 | 98.3 | 89.8 | 93.3 | 117 | 109 | 86.7 | 88.1 | 90.4 | 95.5 | 108 | 88.4 | 96.8 | 123 | 94.5 | 90.2 | 111 | 118 | growth, % of control at 10 µM (A498): 144%; growth, % of control at 10 µM (NCI/ADR-RES): 94.4%; growth, % of control at 10 µM (MDA-MB-435): 109%; growth, % of control at 10 µM (SF-295): 71.7%; growth, % of control at 10 µM (MCF7): 55%; growth, % of control at 10 µM (SK-MEL-28): 204%; growth, % of control at 10 µM (OVCAR-3): 116%; growth, % of control at 10 µM (HT-29): 107%; growth, % of control at 10 µM (SK-OV-3): 88.4%; growth, % of control at 10 µM (ACHN): > 100%; growth, % of control at 10 µM (LOX IMVI): 99.3% |
| COc1ccc(NC(=O)Nc2ccccc2OCCCOc2ccccc2NC(=O)Nc2ccc(OC)cc2)cc1 | -65.3 | 9.2 | 55.1 | 63.7 | -50.9 | 34 | 23.8 | 3.9 | -29.6 | 81.2 | -39.7 | 61.4 | 65.8 | 46 | 17.7 | 22 | 2.8 | 82.4 | -80 | 0.7 | growth, % of control at 10 µM (A498): -9.3%; growth, % of control at 10 µM (NCI/ADR-RES): 59.8%; growth, % of control at 10 µM (MDA-MB-435): 41.6%; growth, % of control at 10 µM (SF-295): 49%; growth, % of control at 10 µM (MCF7): 28.2%; growth, % of control at 10 µM (SK-MEL-28): 45.7%; growth, % of control at 10 µM (OVCAR-3): -11.4%; growth, % of control at 10 µM (HT-29): 54.9%; growth, % of control at 10 µM (SK-OV-3): 7.9%; growth, % of control at 10 µM (ACHN): 46.3%; growth, % of control at 10 µM (LOX IMVI): 23.7% |
